Key:
H3K27me3 [1] = settings: mutant EZH2-bearing lymphoma cells; cited from earlier work
MDA-MB-231 cells = assay: Number of analyzed nuclei; assay type: cell-based; settings: MDA-MB-231, 3 days, maximal effect, concentration not given
Summary of the method: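 Proliferation was read from the same 3-day high-content assay in 384-well plates at 37 °C, 5% CO2. Nuclei were counted in the Hoechst (4 µg/mL) DNA channel. Segmentation used a gray-level threshold and minimum/maximum nuclear diameter set on DMSO-treated controls, which excluded debris. Total nuclei per well served as cell number and were expressed as % of DMSO control, in triplicate.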

H3K27me3 [2] = assay: H3K27me3 HCA assay, MDA-MB-231 cells, 384-well format; assay type: cell-based; settings: MDA-MB-231, 3 days
Summary of the method: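 MDA-MB-231 cells were plated in 384-well plates 24 h before compound, diluted in medium from a 10 mM DMSO stock (final DMSO ≤0.6%). Treatment was 3 µM over a time course or a concentration series for 3 days, at 37 °C, 5% CO2. H3K27me3 immunofluorescence used PFA fixation and Triton permeabilization, primary antibody 16 h at 4 °C, plus Hoechst. Confocal imaging averaged about 1500–2000 nuclei; triplicates, % of DMSO control.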

Question: Which “time at which loss of H3K27me3 was apparent” value (H3K27me3 [1]) does the source give for `Cc1cc(C)c(CNC(=O)c2cc(-c3ccc(CN4CCOCC4)cc3)cc3c2cnn3C2CCCC2)c(=O)[nH]1` [EPZ005687] here?
Answer: 24 h

Question: What about the “time required for full effects on H3K27me3” value (H3K27me3 [1]) of the same compound?
Answer: up to 5 days

Question: With `Nc1nccc2c1ncn2C1C=C(CO)C(O)C1O` (stereo not shown) [DZNep, 3-deazaneplanocin A] as the compound, how does the “cell number, % of DMSO control” value (MDA-MB-231 cells) read?
Answer: 45%

Question: And the “global H3K27me3 level at maximum reduction, % of DMSO control” value (H3K27me3 [2])?
Answer: 65%

Source: publication PMC4361481 (Journal of Biomolecular Screening, 2015)
